Data as given in ChEMBL document CHEMBL4837261, “Optimization of TopoIV Potency, ADMET Properties, and hERG Inhibition of 5-Amino-1,3-dioxane-Linked Novel Bacterial Topoisomerase Inhibitors: Identification of a Lead with In Vivo Efficacy against MRSA” (J Med Chem, 2021).
Values after ≈ are worked out from the molar mass of the structure shown.

Assays:
[1] = target: DNA gyrase (Staphylococcus aureus, UniProt P0A0K8+P20831); assay: Inhibition of Staphylococcus aureus Gyrase supercoiling activity assessed as reduction in supercoiling pBR322 DNA by measuring relaxation by bromophenol blue staining based TAE gel method; type: protein-complex assay
[2] = system: Staphylococcus aureus; assay: Antibacterial activity against Staphylococcus aureus ATCC 29213 by CLSI method; type: functional
[3] = target: DNA gyrase (Staphylococcus aureus, UniProt P0A0K8+P20831, D83N); assay: Inhibition of Staphylococcus aureus DNA Gyrase D83N mutant assessed as reduction in supercoiling pBR322 DNA by measuring relaxation by bromophenol blue staining based TAE gel method
[4] = system: Staphylococcus aureus; assay: Antibacterial activity against Staphylococcus aureus harbouring GyrA D83N mutant by CLSI method; type: functional
[5] = Growth inhibition of human K/VP.5 cells incubated for 48 hrs by NBTI cell counting analysis; type: functional; conditions: K562, 48 h
[6] = system: Staphylococcus aureus; assay: Antibacterial activity against Staphylococcus aureus 3527 by CLSI method; type: functional
[7] = target: Topoisomerase IV (Staphylococcus aureus, UniProt P0C1S7+P0C1U9); assay: Inhibition of Staphylococcus aureus topoisomerase IV decatenation activity using kDNA as substrate by ethidium bromide/bromophenol blue staining based agarose gel electrophoresis analysis; type: protein-complex assay
[8] = system: Staphylococcus aureus; assay: Antibacterial activity against cystic fibrosis isolate Staphylococcus aureus by CLSI method; type: functional
[9] = system: Staphylococcus aureus; assay: Antibacterial activity against methicillin-resistant Staphylococcus aureus USA300 by CLSI method; type: functional
[10] = system: Staphylococcus aureus; assay: Selectivity index, ratio of IC50 for inhibition of Staphylococcus aureus topoisomerase IV decatenation activity to IC50 for inhibition of Staphylococcus aureus DNA gyrase supercoiling activity
Procedure, shortened: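 Both IC50s were measured in gel-based assays with S. aureus enzymes: supercoiling inhibition for DNA gyrase and decatenation inhibition for TopoIV. The ratio is TopoIV IC50 divided by gyrase IC50.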

[11] = system: Staphylococcus aureus; assay: Antibacterial activity against Staphylococcus aureus by CLSI method; type: functional
Procedure, shortened: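 MICs were determined by broth microdilution per CLSI guidelines, in triplicate at minimum. Strains were S. aureus ATCC 29213, MRSA USA300 and a cystic fibrosis respiratory isolate, and ranges are given where seen.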

[12] = system: Enterococcus sp.; assay: Antibacterial activity against Enterococcus sp. by CLSI method; type: functional
[13] = system: Streptococcus pneumoniae; assay: Antibacterial activity against Streptococcus pneumoniae by CLSI method; type: functional
[14] = system: Acinetobacter baumannii; assay: Antibacterial activity against Acinetobacter baumannii by CLSI method; type: functional

SMILES | IC50 [1] | MIC [2] | IC50 [3] | MIC [4] | IC50 [5] | MIC [6] | IC50 [7] | MIC [8] | MIC [9] | Ratio IC50 [10] | MIC50 [11] | MIC50 [12] | MIC50 [13] | MIC50 [14]
COc1ccc2ncc(F)c(C[C@H](O)[C@H]3OC[C@H](NCc4cc5c(cn4)OCCC5)CO3)c2n1 | 140 nM | 0.125 µg/mL (≈ 0.266 µM) | 13000 nM | 8 µg/mL (≈ 17 µM) | 80500 nM | 0.5 µg/mL (≈ 1.06 µM) | 1300 nM | 0.5 µg/mL (≈ 1.06 µM) | – | – | – | – | – | –
COc1ccc2ncc(F)c(C(O)C[C@H]3OC[C@H](NCc4ccc(C)cc4)CO3)c2c1 (mixture of isomers) | 110 nM | 0.125 µg/mL (≈ 0.293 µM) | – | 16 µg/mL (≈ 37.5 µM) | 21700 nM | 0.5 µg/mL (≈ 1.17 µM) | 14000 nM | 0.5 µg/mL (≈ 1.17 µM) | 0.5 µg/mL (≈ 1.17 µM) | – | – | – | – | –
COc1ccc2ncc(F)c(C[C@H](O)[C@H]3OC[C@H](NCc4ccc5c(n4)NC(=O)CO5)CO3)c2c1 | 84 nM | 0.5 µg/mL (≈ 1.03 µM) | 1900 nM | 4 µg/mL (≈ 8.26 µM) | > 50000 nM | 0.25 µg/mL (≈ 0.516 µM) | 1300 nM | 0.5 µg/mL (≈ 1.03 µM) | 0.25 µg/mL (≈ 0.516 µM) | – | – | – | – | –
COc1ccc2ncc(F)c(C(O)C[C@H]3OC[C@H](NCc4cc5c(nn4)OCCS5)CO3)c2c1 (mixture of isomers) | 370 nM | 0.5 µg/mL (≈ 1.02 µM) | – | 16 µg/mL (≈ 32.8 µM) | > 200000 nM | 1 µg/mL (≈ 2.05 µM) | 11000 nM | 1 µg/mL (≈ 2.05 µM) | 1 µg/mL (≈ 2.05 µM) | – | – | – | – | –
COc1ccc2ncc(F)c(C[C@H](O)[C@H]3OC[C@H](NCc4cc5c(nn4)OCCO5)CO3)c2n1 | 32000 nM | 0.125 µg/mL (≈ 0.264 µM) | 47000 nM | 2 µg/mL (≈ 4.22 µM) | > 200000 nM | 0.25 µg/mL (≈ 0.528 µM) | 4800 nM | 0.25 µg/mL (≈ 0.528 µM) | 0.25 µg/mL (≈ 0.528 µM) | – | – | – | – | –
COc1ccc2ncc(F)c(C[C@H](O)[C@H]3OC[C@H](NCc4cc5c(cn4)OCS5)CO3)c2n1 | 99 nM | 0.06 µg/mL (≈ 0.126 µM) | 5900 nM | 1 µg/mL (≈ 2.11 µM) | 118000 nM | 0.125 µg/mL (≈ 0.263 µM) | 430 nM | 0.25 µg/mL (≈ 0.527 µM) | 0.125 µg/mL (≈ 0.263 µM) | – | – | – | – | –
COc1ccc2ncc(F)c(C(O)C[C@H]3OC[C@H](NCc4ccc5c(c4)OCCO5)CO3)c2n1 (mixture of isomers) | 22 nM | ≤ 0.25 µg/mL | – | 8 µg/mL (≈ 17 µM) | 39200 nM | ≤ 0.25 µg/mL | 3200 nM | 0.5 µg/mL (≈ 1.06 µM) | 0.25 µg/mL (≈ 0.53 µM) | – | – | – | – | –
COc1ccc2ncc(F)c(C[C@H](O)[C@H]3OC[C@H](NCc4ccc(C)cc4)CO3)c2c1 | 14 nM | 0.25 µg/mL (≈ 0.586 µM) | – | 8 µg/mL (≈ 18.8 µM) | – | 0.5 µg/mL (≈ 1.17 µM) | 4100 nM | 0.25 µg/mL (≈ 0.586 µM) | 0.5 µg/mL (≈ 1.17 µM) | 294 | – | – | – | –
COc1ccc2ncc(F)c(C(O)C[C@H]3OC[C@H](NCc4ccc(Cl)c(Cl)c4)CO3)c2c1 (mixture of isomers) | 160 nM | ≤ 0.25 µg/mL | – | 4 µg/mL (≈ 8.31 µM) | 24500 nM | ≤ 0.25 µg/mL | 8100 nM | 0.5 µg/mL (≈ 1.04 µM) | 0.5 µg/mL (≈ 1.04 µM) | – | – | – | – | –
COc1ccc2ncc(F)c(C[C@H](O)[C@H]3OC[C@H](NCc4ccc(Cl)c(Cl)c4)CO3)c2c1 | 56 nM | 0.125 µg/mL (≈ 0.26 µM) | – | 4 µg/mL (≈ 8.31 µM) | – | 0.25 µg/mL (≈ 0.519 µM) | 1300 nM | 0.5 µg/mL (≈ 1.04 µM) | 0.25 µg/mL (≈ 0.519 µM) | 24 | – | – | – | –
COc1ccc2ncc(F)c(C[C@H](O)[C@H]3OC[C@H](NCc4ccc(C)cc4)CO3)c2n1 | 160 nM | 0.125 µg/mL (≈ 0.292 µM) | 6500 nM | 8 µg/mL (≈ 18.7 µM) | 46900 nM | ≤ 0.25 µg/mL | 2700 nM | 0.25 µg/mL (≈ 0.585 µM) | ≤ 0.25 µg/mL | – | – | – | – | –
COc1ccc2ncc(F)c(C(O)C[C@H]3OC[C@H](NCc4ccc(Cl)c(Cl)c4)CO3)c2n1 (mixture of isomers) | 220 nM | 0.125 µg/mL (≈ 0.259 µM) | – | 4 µg/mL (≈ 8.29 µM) | – | ≤ 0.25 µg/mL | 600 nM | 0.25 µg/mL (≈ 0.518 µM) | 0.25 µg/mL (≈ 0.518 µM) | 2.7 | – | – | – | –
COc1ccc2ncc(F)c(C[C@H](O)[C@H]3OC[C@H](NCc4ccc(Cl)c(Cl)c4)CO3)c2n1 | 160 nM | ≤ 0.25 µg/mL | 5500 nM | 4 µg/mL (≈ 8.29 µM) | 22200 nM | 0.125 µg/mL (≈ 0.259 µM) | 1100 nM | 0.125 µg/mL (≈ 0.259 µM) | 0.125 µg/mL (≈ 0.259 µM) | – | 0.06 µg/mL (≈ 0.124 µM) | 0.06 µg/mL (≈ 0.124 µM) | 4 µg/mL (≈ 8.29 µM) | > 64 µg/mL
COc1ccc2ccc(F)c(C[C@H](O)[C@H]3OC[C@H](NCc4ccc5c(n4)NC(=O)CO5)CO3)c2n1 | 95 nM | 0.25 µg/mL (≈ 0.516 µM) | 69000 nM | 2 µg/mL (≈ 4.13 µM) | > 50000 nM | 0.25 µg/mL (≈ 0.516 µM) | 990 nM | 0.5 µg/mL (≈ 1.03 µM) | 0.25 µg/mL (≈ 0.516 µM) | – | – | – | – | –
COc1ccc2ncc(F)c(C(O)C[C@H]3OC[C@H](NCc4cc5c(cn4)OCCO5)CO3)c2c1 (mixture of isomers) | – | 0.5 µg/mL (≈ 1.06 µM) | – | 16 µg/mL (≈ 33.9 µM) | > 100000 nM | 1 µg/mL (≈ 2.12 µM) | 14000 nM | 0.5 µg/mL (≈ 1.06 µM) | 1 µg/mL (≈ 2.12 µM) | – | – | – | – | –
COc1ccc2ncc(F)c(C(O)C[C@H]3OC[C@H](NCc4cc5c(cn4)OCCO5)CO3)c2n1 (mixture of isomers) | 160 nM | 0.5 µg/mL (≈ 1.06 µM) | – | 16 µg/mL (≈ 33.9 µM) | 232000 nM | 1 µg/mL (≈ 2.12 µM) | 8800 nM | – | 1 µg/mL (≈ 2.12 µM) | – | – | – | – | –
COc1ccc2ccc(F)c(C[C@H](O)[C@H]3OC[C@H](NCc4cc5c(cn4)OCCO5)CO3)c2n1 | 13 nM | 0.125 µg/mL (≈ 0.265 µM) | – | 2 µg/mL (≈ 4.24 µM) | – | 0.125 µg/mL (≈ 0.265 µM) | 870 nM | 0.125 µg/mL (≈ 0.265 µM) | 0.25 µg/mL (≈ 0.53 µM) | 67 | – | – | – | –
COc1ccc2ncc(=O)n(CC(O)[C@H]3OC[C@H](NCc4ccc5c(c4)OCCO5)CO3)c2c1 (mixture of isomers) | 19 nM | 0.125 µg/mL (≈ 0.266 µM) | – | 8 µg/mL (≈ 17 µM) | 71100 nM | 0.5 µg/mL (≈ 1.06 µM) | 4000 nM | 0.25 µg/mL (≈ 0.532 µM) | 0.5 µg/mL (≈ 1.06 µM) | – | – | – | – | –
COc1ccc2ncc(F)c(C[C@H](O)[C@H]3OC[C@H](NCc4cc5c(cn4)OCCO5)CO3)c2c1 | 42 nM | 0.25 µg/mL (≈ 0.53 µM) | – | > 8 µg/mL | – | 0.5 µg/mL (≈ 1.06 µM) | 5700 nM | 0.5 µg/mL (≈ 1.06 µM) | 0.5 µg/mL (≈ 1.06 µM) | 136 | 0.25 µg/mL (≈ 0.53 µM) | 0.12 µg/mL (≈ 0.255 µM) | 2 µg/mL (≈ 4.24 µM) | 64 µg/mL (≈ 136 µM)
COc1ccc2ccc(F)c(C[C@H](O)[C@H]3OC[C@H](NCc4ccc(Cl)c(Cl)c4)CO3)c2n1 | 43 nM | 0.25 µg/mL (≈ 0.519 µM) | – | 4 µg/mL (≈ 8.31 µM) | – | 0.25 µg/mL (≈ 0.519 µM) | 2300 nM | 0.25 µg/mL (≈ 0.519 µM) | 0.5 µg/mL (≈ 1.04 µM) | 54 | – | – | – | –
